Active and inactive are the calls of the source. The rule behind the calls is not given here.
Legend:
[1] = Stability in human Jurkat lymphocytes assessed as half life in mitochondria at 10 uM incubated for 1 hrs by flow cytometry; format: ADME
HeLa [2] = assay: Induction of reactive oxygen species generation in human HeLa cells assessed as increase in ROS level at 20 uM incubated for 1 hr in presence of dihydroethidium by confocal microscopy; format: functional, cell-based
How it was run: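 HeLa cells were seeded at 20,000 per well in chambered coverslips and grown 16 h before treatment at 37 °C. Dihydroethidium (5 µM) was then added for 1 h, and cells were washed twice with complete medium. Confocal imaging followed. Ethidium signal was quantified as mean fluorescence in regions of interest drawn around nuclei.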

[3] = Cytotoxicity against human Jurkat cells assessed as reduction in cell viability incubated for 48 hrs by flow cytometry; format: toxicity, cell-based
[4] = Stability of compound in ethanol at 5 uM incubated for 1 hrs by fluorescence spectroscopy; format: physicochemical
[5] = Cytotoxicity against human HeLa cells assessed as reduction in cell viability incubated for 48 hrs by flow cytometry; format: toxicity, cell-based
[6] = Drug distribution in human HeLa cells assessed as fluorescence in mitochondria at 10 uM incubated for 1 to 3 hrs by MitoTracker Deep Red staining based confocal laser scanning microscopy; format: ADME; conditions: time 1-3 hrs
How it was run: (§1)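 HeLa cells seeded 20,000/well on chambered coverslips and grown 24 h. Compound diluted 1,000-fold from DMSO stock into complete medium (0.1% DMSO) and given at 37 °C, then co-imaged with MitoTracker Deep Red or LysoTracker Red. Live-cell confocal imaging with 63X oil objective, without washing.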

[7] = Drug distribution in human HeLa cells assessed as fluorescence in mitochondria at 2 uM incubated for 1 hrs by confocal laser scanning microscopy; format: ADME
HeLa [8] = assay: Induction of reactive oxygen species generation in human HeLa cells assessed as increase in ROS level at 2 uM incubated for 1 hr in presence of dihydroethidium by confocal microscopy; format: functional, cell-based
How it was run: (§2)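 HeLa cells seeded 20,000/well and grown 16 h. Pyronin 2 μM for 1 h at 37 °C, then DHE 5 μM for 1 h, then two washes with complete medium. Irradiation was 488 nm laser scanning at 25% power. ROIs drawn around nuclei to give mean ethidium fluorescence. Antimycin A 20 μM served as positive control; DHE-only cells were irradiated 1 or 2 min.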

[9] = Drug distribution in human HeLa cells assessed as fluorescence in lysosome at 10 uM incubated for 1 to 3 hrs by LysoTracker red staining based confocal laser scanning microscopy; format: ADME, cell-based; conditions: time 1-3 hrs; how it was run: as §1
[10] = Stability of the compound assessed as bovine serum albumin mediated drug degradation at 10 uM incubated for 1 hrs by fluorescence spectroscopy; format: ADME; conditions: cattle
Albumin = Albumin (Bos taurus, UniProt P02769); assay: Stability of the compound assessed as bovine serum albumin mediated drug degradation at 10 uM incubated for 1 hrs followed by blue-light irradiation for 10 mins by fluorescence spectroscopy; format: ADME; conditions: cattle, 1.167 h, time 70 min
Sequence of Albumin (P02769 whole entry): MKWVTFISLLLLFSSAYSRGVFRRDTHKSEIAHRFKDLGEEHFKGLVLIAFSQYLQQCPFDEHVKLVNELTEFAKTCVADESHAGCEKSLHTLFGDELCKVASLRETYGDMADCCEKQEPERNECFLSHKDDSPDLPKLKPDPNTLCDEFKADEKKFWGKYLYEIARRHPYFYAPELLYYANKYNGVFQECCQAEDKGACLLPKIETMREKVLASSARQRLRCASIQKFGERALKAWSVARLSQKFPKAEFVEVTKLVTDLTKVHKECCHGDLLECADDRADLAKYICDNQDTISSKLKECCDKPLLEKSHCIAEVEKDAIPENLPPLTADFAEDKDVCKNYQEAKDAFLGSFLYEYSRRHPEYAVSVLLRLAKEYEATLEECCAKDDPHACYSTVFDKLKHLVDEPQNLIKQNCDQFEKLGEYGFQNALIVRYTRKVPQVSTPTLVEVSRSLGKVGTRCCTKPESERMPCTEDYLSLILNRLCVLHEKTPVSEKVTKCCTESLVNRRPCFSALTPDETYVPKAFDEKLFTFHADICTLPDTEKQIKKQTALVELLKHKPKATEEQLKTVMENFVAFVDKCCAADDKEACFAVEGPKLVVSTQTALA

HeLa [11] = assay: Induction of mitochondrial membrane potential depolarization in human HeLa cells assessed as fluorescence in nucleoli at 10 uM preincubated for 60 mins followed by CCCP treatment and measured after 5 mins by MitoTracker Deep Red and LysoTracker red staining based confocal laser scanning microscopy; format: functional, cell-based; conditions: time 65.0 min
How it was run: (§3)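 Live HeLa cells seeded 20,000/well and grown 24 h, then loaded with probe 10 μM for 1 h at 37 °C (0.1% DMSO). Then either irradiated at 488 nm for 60 s or given CCCP 10 μM for 5 min. Unwashed cells imaged by confocal (Ex. 488 nm, Em. 500–600 nm) and DIC.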

HeLa [12] = assay: Induction of reactive oxygen species generation in human HeLa cells assessed as fold increase in ROS level by measuring nuclear fluorescence at 2 uM incubated for 60 mins followed by blue-light irradiation for 2 mins by confocal microscopy; format: functional; conditions: time 62 min, 1.033 h; how it was run: as §2
HeLa [13] = assay: Induction of mitochondrial membrane potential depolarization in human HeLa cells assessed as diffuse fluorescence from mitochondria to cytoplasm and nucleus at 10 uM incubated for 1 hrs in presence of blue-light irradiation by MitoTracker Deep red and LysoTracker red staining based confocal laser scanning microscopy; format: functional, cell-based; how it was run: as §3
HeLa [14] = assay: Induction of reactive oxygen species generation in human HeLa cells assessed as fold increase in ROS level by measuring nuclear fluorescence at 2 uM incubated for 60 mins followed by blue-light irradiation for 1 mins in presence of dihydroethidium by confocal microscopy; format: functional; conditions: time 61 min, 1.017 h; how it was run: as §2
HeLa [15] = assay: Induction of mitochondrial membrane potential depolarization in human HeLa cells assessed as fluorescence in nucleoli at 10 uM incubated for 60 mins followed by blue-light irradiation for 60 sec by MitoTracker Deep Red staining based confocal laser scanning microscopy; format: functional, cell-based; conditions: time 61.0 min; how it was run: as §3

COC(=O)c1ccccc1-c1c2ccc(=N)cc-2oc2cc(N)ccc12.Cl [RHODAMINE123]
half-life at 10 µM [1]: > 1000 min

CCCCCC[C@H]1C(=O)O[C@H](C)[C@H](NC(=O)c2cccc(NC=O)c2O)C(=O)O[C@@H](C)[C@@H]1OC(=O)CC(C)C
Activity (HeLa [2]): Active

Fc1cc2cc3cc(F)c(=[N+]4CCC4)cc-3oc2cc1N1CCC1.O=C([O-])C(F)(F)F
half-life at 10 µM [1]: 15 min
IC50 at 48 h [3]: 900 nM
Stability [4]: Stable
IC50 at 48 h [5]: 15 µM

O=C([O-])C(F)(F)F.c1cc(=[N+]2CCC2)cc2oc3cc(N4CCC4)ccc3cc1-2
half-life at 10 µM [1]: 30 min
IC50 at 48 h [3]: 200 nM
Stability [4]: Stable
Drug uptake [6]: Active
IC50 at 48 h [5]: 3 µM

CCN(CC)c1ccc2cc3ccc(N(CC)CC)cc3[o+]c2c1.[Cl-]
half-life at 10 µM [1]: 6 min
Activity [7]: Active
IC50 at 48 h [3]: 100 nM
Activity (HeLa [8]): Active
Stability [4]: Stable
IC50 at 48 h [5]: 2 µM

CCNc1c2cc(F)c(=[N+](CC)CC)cc-2oc2cc(N(CC)CC)c(F)cc12.O=C([O-])C(F)(F)F
half-life at 10 µM [1]: 60 min
IC50 at 48 h [3]: 800 nM
Drug uptake [6]: Active
IC50 at 48 h [5]: 3 µM
Drug uptake [9]: Active

CCN(CC)c1cc2oc3cc(=[N+](CC)CC)c(F)cc-3cc2cc1F.O=C([O-])C(F)(F)F
half-life at 10 µM [1]: 12 min
Activity [7]: Active
Stability [10]: Unstable
IC50 at 48 h [3]: 1000 nM
Stability (Albumin): Unstable
Activity (HeLa [11]): Active
fold change (FC) (HeLa [12]): 2.7
Activity (HeLa [13]): Active
Activity (HeLa [8]): Active
Stability [4]: Stable
fold change (FC) (HeLa [14]): 1.5
Drug uptake [6]: Active
IC50 at 48 h [5]: 9 µM
Activity (HeLa [15]): Active

CCN(CC)c1cc2oc3cc(N(CC)CC)c(F)cc3c(=O)c2cc1F
half-life at 10 µM [1]: 5 min
IC50 at 48 h [3]: 17000 nM
IC50 at 48 h [5]: 51 µM

From ChEMBL document CHEMBL5107970, “Synthesis of a fluorinated pyronin that enables blue light to rapidly depolarize mitochondria” (RSC Med Chem, 2022)
